Among the data in ChEMBL document CHEMBL1139427, “Inhibition of IkappaB kinase-beta and anticancer activities of novel chalcone adamantyl arotinoids” (J Med Chem, 2008) are Activity, IC50 and inhibition values, retold here.

The source made the active and inactive calls. The calls are words filed in the database; no cut-off is given here.

In assay [1] the target is T1, Retinoic acid receptor alpha (Homo sapiens) (UniProt P10276).
T1 sequence (whole entry): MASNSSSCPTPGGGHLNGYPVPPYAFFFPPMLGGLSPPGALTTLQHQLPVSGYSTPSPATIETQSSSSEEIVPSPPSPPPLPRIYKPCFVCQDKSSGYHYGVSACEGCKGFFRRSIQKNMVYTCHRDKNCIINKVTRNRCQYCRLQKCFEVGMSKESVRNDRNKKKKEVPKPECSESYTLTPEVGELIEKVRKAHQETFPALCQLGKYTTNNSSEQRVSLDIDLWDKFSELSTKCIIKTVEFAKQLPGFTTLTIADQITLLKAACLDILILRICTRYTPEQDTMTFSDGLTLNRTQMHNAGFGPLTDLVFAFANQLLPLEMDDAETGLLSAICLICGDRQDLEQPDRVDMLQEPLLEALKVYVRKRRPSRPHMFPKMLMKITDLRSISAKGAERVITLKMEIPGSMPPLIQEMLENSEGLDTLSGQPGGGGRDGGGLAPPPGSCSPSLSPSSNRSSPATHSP
Kind of assay: Antagonist activity at human RARalpha expressed in african green monkey CV1 cells assessed as all-trans-retinoic acid-stimulated Gal4 transactivation activity by luciferase reporter gene assay. Format: functional, cell-based. To be noted: CV-1. The method in brief: (§1)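 Same Gal4-RAR LBD/UAS-luciferase CV-1 transfection, 5% charcoal-treated FBS medium. Cells stimulated with 0.2 µM ATRA alone or with 2 µM compound (10-fold molar excess). Readout after 6 h (RARα, RARβ) or 20 h (RARγ). Luciferase normalized to β-galactosidase, as % of ATRA maximum; mean ± SD, ≥2 experiments in triplicate.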
On the technique in general: Reporter assays use an easily measured gene product as a stand-in for the process of interest.

The target of assay [2] is T2, Retinoic acid receptor gamma (Homo sapiens) (UniProt P13631).
T2 sequence (whole entry): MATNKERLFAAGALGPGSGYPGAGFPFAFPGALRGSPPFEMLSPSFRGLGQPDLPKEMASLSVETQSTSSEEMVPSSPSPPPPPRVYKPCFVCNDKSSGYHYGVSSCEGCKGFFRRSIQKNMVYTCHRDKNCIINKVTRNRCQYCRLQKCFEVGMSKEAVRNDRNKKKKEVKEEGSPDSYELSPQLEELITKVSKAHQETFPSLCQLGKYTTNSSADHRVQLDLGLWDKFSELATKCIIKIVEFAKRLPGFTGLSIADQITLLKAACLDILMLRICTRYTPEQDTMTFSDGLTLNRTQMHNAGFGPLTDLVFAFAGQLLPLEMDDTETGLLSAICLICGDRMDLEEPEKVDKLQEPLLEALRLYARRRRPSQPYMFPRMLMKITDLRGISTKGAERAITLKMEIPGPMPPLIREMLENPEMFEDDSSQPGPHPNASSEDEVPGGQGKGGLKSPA
Kind of assay: Antagonist activity at human RARgamma expressed in african green monkey CV1 cells assessed as all-trans-retinoic acid-stimulated Gal4 transactivation activity by luciferase reporter gene assay. Set-up: scale not given: the % may be the effect or the level left. The note with it: CV-1. In kind it is functional, cell-based. The method in brief: as §1

The target in assay [3] is T3, Retinoic acid receptor beta (Homo sapiens) (UniProt P10826).
T3 sequence (whole entry): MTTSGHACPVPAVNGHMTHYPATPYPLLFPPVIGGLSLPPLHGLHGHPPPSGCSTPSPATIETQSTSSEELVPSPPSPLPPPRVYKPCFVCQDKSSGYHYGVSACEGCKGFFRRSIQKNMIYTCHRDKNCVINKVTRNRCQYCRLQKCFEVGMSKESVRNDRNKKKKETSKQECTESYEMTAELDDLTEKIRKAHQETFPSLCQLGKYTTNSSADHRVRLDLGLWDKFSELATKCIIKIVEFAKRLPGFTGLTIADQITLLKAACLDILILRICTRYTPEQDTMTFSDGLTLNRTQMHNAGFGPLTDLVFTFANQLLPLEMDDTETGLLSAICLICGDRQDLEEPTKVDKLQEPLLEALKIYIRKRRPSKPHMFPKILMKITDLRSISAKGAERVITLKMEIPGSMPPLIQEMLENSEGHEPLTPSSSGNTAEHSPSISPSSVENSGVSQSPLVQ
In words: Antagonist activity at human RARbeta expressed in african green monkey CV1 cells assessed as all-trans-retinoic acid-stimulated Gal4 transactivation activity by luciferase reporter gene assay. In kind it is functional, cell-based. Details: scale not given: the % may be the effect or the level left. The note with it: CV-1. The method in brief:
as §1

Assay [4] relates to Retinoid X receptor RXR-alpha (Mus musculus). Kind of assay: Inhibition of 9-cis-retinoic acid-mediated mouse RXRalpha activation expressed in african green monkey CV1 cells. To be noted: CV-1.
Assay [5] has the same test system. In words: Activation of mouse RXRalpha expressed in african green monkey CV1 cells assessed as luciferase activity. To be noted: CV-1.
The test system of assay [6] is MDA-MB-468. Kind of assay: Antiproliferative activity against estrogen-independent human MDA-MB-468 cells after 48 hrs by MTT assay. Format: functional, cell-based. The note with it: MDA-MB-468, 48 h. The method in brief:
(§2)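 MTT viability assay. PC-3, T-47D and MDA-MB-468 seeded at 5000/well the day before, switched to 0.5% FBS medium at treatment. Jurkat seeded at 10 000/well (10⁵ cells/mL) in RPMI with 0.5% FBS. Compound 0.125-8 µM from DMSO stocks; DMSO ≤0.1% as control. Jurkat 24 h, others 48 h. MTT 4 h at 37 °C, SDS/HCl solubilization, A595. IC50 from two experiments in triplicate.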

Assay [7] has as its system Retinoid X receptor RXR-alpha (Mus musculus). Kind of assay: Inhibition of LGD-1069-mediated mouse RXRalpha activation expressed in african green monkey CV1 cells. The note with it: CV-1.
Assay [8] deals with T1, Retinoic acid receptor alpha (Homo sapiens). Kind of assay: Activity at human RARalpha expressed in african green monkey CV1 cells assessed as enhanced Gal4 transactivation activity by luciferase reporter gene assay. In kind it is cell-based. To be noted: CV-1. A digest of the protocol: (§3)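 Gal4 DBD fused to human RAR LBD (α 156-462, β 149-448, γ 158-454), cotransfected into CV-1 cells (20 000/well) with UAS-luciferase and β-galactosidase vectors. 16 h later, medium with 5% charcoal-treated FBS; compound at 2 µM alone, ATRA 1 µM reference. Read after 6 h (RARα, RARβ) or 20 h (RARγ). Normalized luciferase as % of ATRA maximum; mean ± SD, ≥2 experiments in triplicate.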

Assay [9] deals with T47D. Kind of assay: Antiproliferative activity against estrogen-dependent human T47D cells after 48 hrs by MTT assay. In kind it is functional, cell-based. A digest of the protocol: as §2
Assay [10] deals with T3, Retinoic acid receptor beta (Homo sapiens). In words: Activity at human RARbeta expressed in african green monkey CV1 cells assessed as enhanced Gal4 transactivation activity by luciferase reporter gene assay. Format: cell-based. The note with it: CV-1. The method in brief:
as §3

The subject of assay [11] is Jurkat. Kind of assay: Induction of apoptosis in human Jurkat cells assessed as enhanced DEVDase activity after 4 hrs by fluorescence enzymatic assay. Format: functional, cell-based. The method in brief: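 Jurkat cells (40 000/well, 10⁶ cells/mL) in RPMI with 0.5% FBS, treated 4 h (2 or 4 µM). Lysed in PIPES/NP-40 buffer 30 min at 4 °C, then diluted into HEPES/CHAPS caspase buffer with 100 µM Ac-DEVD-AFC. AFC release read every 2 min over 30 min at 37 °C (ex 390/em 510 nm). Two experiments in triplicate, mean ± SD.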

In assay [12] the test system is Jurkat. In words: Antiproliferative activity against retinoid related molecule-sensitive human Jurkat cells after 24 hrs by MTT assay. In kind it is functional, cell-based. A digest of the protocol:
as §2
(Formazan colour is commonly taken as a measure of viable cells.)

Assay [13] deals with T4, Inhibitor of nuclear factor kappa-B kinase subunit beta (Homo sapiens, UniProt O14920).
T4 sequence (O14920 whole entry): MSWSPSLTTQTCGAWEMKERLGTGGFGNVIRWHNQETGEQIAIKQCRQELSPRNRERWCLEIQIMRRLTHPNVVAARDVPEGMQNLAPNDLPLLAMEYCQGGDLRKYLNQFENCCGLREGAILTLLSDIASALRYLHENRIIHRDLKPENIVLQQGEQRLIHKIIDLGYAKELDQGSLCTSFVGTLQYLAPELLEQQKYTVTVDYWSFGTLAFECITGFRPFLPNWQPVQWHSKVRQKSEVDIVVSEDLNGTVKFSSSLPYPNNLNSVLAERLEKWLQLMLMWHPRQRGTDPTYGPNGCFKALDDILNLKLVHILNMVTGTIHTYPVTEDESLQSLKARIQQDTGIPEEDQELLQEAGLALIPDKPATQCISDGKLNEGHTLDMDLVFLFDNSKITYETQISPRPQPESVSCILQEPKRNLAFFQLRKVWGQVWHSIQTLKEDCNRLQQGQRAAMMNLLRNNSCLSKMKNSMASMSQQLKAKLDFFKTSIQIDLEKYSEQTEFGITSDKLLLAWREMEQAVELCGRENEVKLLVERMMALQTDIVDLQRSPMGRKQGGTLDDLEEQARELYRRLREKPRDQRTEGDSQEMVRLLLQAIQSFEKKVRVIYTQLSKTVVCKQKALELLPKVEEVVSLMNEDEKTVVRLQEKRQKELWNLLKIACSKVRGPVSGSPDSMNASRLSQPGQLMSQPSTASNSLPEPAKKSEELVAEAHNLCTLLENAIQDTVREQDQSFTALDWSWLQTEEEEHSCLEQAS
In words: Inhibition of purified recombinant histidine-HA-tagged IKK-beta expressed in SF9 cells.

In assay [14] the test system is MDA-MB-468. Kind of assay: Antiproliferative activity against estrogen-independent human MDA-MB-468 cells by MTT assay. To be noted: TDE = time-dependent effect. Format: functional, cell-based. A digest of the protocol:
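MDA-MB-468 cells exposed to 2 µM compound in 0.5% FBS medium for 24, 48 or 72 h. Proliferation by MTT (A595) relative to DMSO control. Experiment repeated twice with triplicate time points; one representative experiment reported.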

Assay [15] deals with PC-3. Kind of assay: Antiproliferative activity against human PC3 cells after 48 hrs by MTT assay. In kind it is functional, cell-based. To be noted: PC-3, 48 h. The method in brief: as §2
The target in assay [16] is T5, Inhibitor of nuclear factor kappa-B kinase subunit beta (Homo sapiens) (UniProt O14920).
T5 sequence (whole entry): T4 sequence (O14920 whole entry)
In words: Inhibition of purified recombinant histidine-HA-tagged IKK-beta expressed in SF9 cells at 20 uM. A digest of the protocol:
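(His)6-HA-IKKβ expressed in baculovirus-infected Sf9 cells and Ni-resin purified. 100 ng enzyme in MOPS pH 7.0 buffer with 5 µg GST-IκBα, 10 mM MgCl₂, 6.25 µM ATP (Km level) plus ³²P-γ-ATP. Compound (20 µM) preincubated with enzyme/substrate before ATP/Mg addition. 30 min at 30 °C, stopped with phosphoric acid, filter-bound radioactivity counted. No-enzyme background subtracted; activity as ratio to control. Two to four experiments in triplicate.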

Assay [17] deals with T2, Retinoic acid receptor gamma (Homo sapiens). Kind of assay: Activity at human RARgamma expressed in african green monkey CV1 cells assessed as enhanced Gal4 transactivation activity by luciferase reporter gene assay. Format: cell-based. The note with it: CV-1. A digest of the protocol:
as §3

Assay [18] concerns MDA-MB-468. Kind of assay: Antiproliferative activity against estrogen-independent human MDA-MB-468 cells at 2 uM after 72 hrs by MTT assay.

On to `CC1(C)CC=C(C#Cc2ccccc2)c2cc(/C=C/c3ccc(C(=O)O)cc3)ccc21`, for which the result in assay [1], in assay [2] and in assay [3] was Active.

For orientation: IC50 means the point on the concentration scale where inhibition reaches its midpoint. A word on the inhibition: it is the drop in the measured response relative to a control, in per cent. On to `COCCOCOc1ccc(C(=O)/C=C/c2ccc(C(=O)O)cc2)cc1C12CC3CC(CC(C3)C1)C2`, for which the result in assay [4], in assay [5], in [7], in assay [8], in assay [10] and in assay [17] was inactive. Besides, the half-inhibitory concentration (IC50) in assay [6] was 2110 nM; in assay [9], 3270 nM; in assay [12], 1200 nM; in assay [13] it was 7000 nM; in [15], 1480 nM. The result in [1] and in assay [11] was Active. Also, the Activity in assay [2] is 30%; in [14] it was “tde”; in assay [3] it was 30%. Further, in assay [16], the inhibition came out at 65%.

Regarding `COCCOCOc1cc(O)c(C(=O)/C=C/c2ccc(C(=O)O)cc2)cc1C12CC3CC(CC(C3)C1)C2`, the outcome in assay [4], in [5], in assay [7], in assay [8], in assay [10] and in [17] was inactive. The IC50 in assay [6] worked out at 6080 nM; in [9], 8000 nM; in assay [12] it was 1890 nM; in assay [15] it was 2510 nM. The outcome in assay [1], in assay [2], in assay [11] and in assay [3] was Active. Further, the Activity entry in assay [14] is “tde”; in assay [18], 40%.

In the case of `Cc1ccc2nc(NCCN)c3ncc(C)n3c2c1`, the result in [16] was Active.
